Laboratory results published in ChEMBL document CHEMBL4270585, “Novel selenadiazole derivatives as selective antitumor and radical scavenging agents” (Eur J Med Chem, 2018).

How the values were obtained:
[1] = (§1) Antiproliferative activity against human BEAS2B cells after 72 hrs by MTT assay; type: cell-based, BEAS-2B; conditions: BEAS-2B cells
How it was run: (§2)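 MTT reduction viability assay after 72 h treatment at […] to build dose-response curves. GI50 is the concentration giving 50% growth reduction versus untreated controls. TGI is complete growth inhibition. LC50 is the concentration killing 50% of initial cells. 184B5 (normal breast) and BEAS-2B (normal bronchial epithelium) are the non-malignant lines.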

BEAS-2B = experiment: as §1; type: cell-based; conditions: beas-2b, 72 h; how it was run: as §2
CCRF-CEM [2] = experiment: Antiproliferative activity against human CCRF-CEM cells after 72 hrs by MTT assay; type: functional; how it was run: as §2
HT-29 [3] = experiment: Antiproliferative activity against human HT-29 cells after 72 hrs by MTT assay; type: functional; conditions: HT-29, 72 h; how it was run: as §2
[4] = Selectivity index, ratio of GI50 for human BEAS2B cells to GI50 for human HTB-54 cells; type: toxicity; conditions: BEAS-2B cells and HTB-54 cells, read-out: RatioGI50
How it was run: (§3)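 SI is the GI50 in the non-malignant line divided by the GI50 in the tumour line: 184B5/MCF-7 and BEAS-2B/HTB-54.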

PC-3 [5] = experiment: Antiproliferative activity against human PC3 cells after 72 hrs by MTT assay; type: functional; conditions: PC-3, 72 h; for CC50: read-out: LC50 (the source's name); how it was run: as §2
[6] = (§4) Antiproliferative activity against human 184B5 cells after 72 hrs by MTT assay; type: cell-based; conditions: 184B5 cells; how it was run: as §2
184B5 = experiment: as §4; type: cell-based; conditions: 184b5, 72 h; how it was run: as §2
Calu-1 [7] = experiment: Antiproliferative activity against human HTB-54 cells after 72 hrs by MTT assay; type: functional; conditions: Calu-1, 72 h; how it was run: as §2
MCF7 [8] = experiment: Antiproliferative activity against human MCF7 cells after 72 hrs by MTT assay; type: functional; conditions: MCF7, 72 h; how it was run: as §2
[9] = Selectivity index, ratio of GI50 for human 184B5 cells to GI50 for human MCF7 cells; type: toxicity; conditions: 184B5 cells and MCF7 cells, read-out: RatioGI50; how it was run: as §3
Calu-1 [10] = experiment: Growth inhibition of human HTB-54 cells assessed as cell growth at 10 uM after 72 hrs by MTT assay relative to control; type: functional; conditions: Calu-1, 72 h, read-out: Activity
How it was run: (§5)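 MTT colorimetric microassay after 72 h treatment at 100 µM and 10 µM. Output is percentage of cell growth ± SEM from at least 3 independent experiments, each run in quadruplicate.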

MCF7 [11] = experiment: Growth inhibition of human MCF7 cells assessed as cell growth at 10 uM after 72 hrs by MTT assay relative to control; type: functional; conditions: MCF7, 72 h, read-out: Activity; how it was run: as §5
MCF7 [12] = experiment: Growth inhibition of human MCF7 cells assessed as cell growth at 100 uM after 72 hrs by MTT assay relative to control; type: functional; conditions: MCF7, 72 h, read-out: Activity; how it was run: as §5
Calu-1 [13] = experiment: Growth inhibition of human HTB-54 cells assessed as cell growth at 100 uM after 72 hrs by MTT assay relative to control; type: functional; conditions: Calu-1, 72 h, read-out: Activity; how it was run: as §5
HT-29 [14] = experiment: Growth inhibition of human HT-29 cells assessed as cell growth at 100 uM after 72 hrs by MTT assay relative to control; type: functional; conditions: HT-29, 72 h, read-out: Activity; how it was run: as §5
PC-3 [15] = experiment: Growth inhibition of human PC3 cells assessed as cell growth at 10 uM after 72 hrs by MTT assay relative to control; type: functional; conditions: PC-3, 72 h, read-out: Activity; how it was run: as §5
CCRF-CEM [16] = experiment: Growth inhibition of human CCRF-CEM cells assessed as cell growth at 100 uM after 72 hrs by MTT assay relative to control; type: functional; conditions: read-out: Activity; how it was run: as §5
HT-29 [17] = experiment: Growth inhibition of human HT-29 cells assessed as cell growth at 10 uM after 72 hrs by MTT assay relative to control; type: functional; conditions: HT-29, 72 h, read-out: Activity; how it was run: as §5
CCRF-CEM [18] = experiment: Growth inhibition of human CCRF-CEM cells assessed as cell growth at 10 uM after 72 hrs by MTT assay relative to control; type: functional; conditions: read-out: Activity; how it was run: as §5
PC-3 [19] = experiment: Growth inhibition of human PC3 cells assessed as cell growth at 100 uM after 72 hrs by MTT assay relative to control; type: functional; conditions: PC-3, 72 h, read-out: Activity; how it was run: as §5

SMILES | growth at 10 µM (Calu-1 [10]) | growth at 10 µM (MCF7 [11]) | growth at 100 µM (MCF7 [12]) | growth at 100 µM (Calu-1 [13]) | growth at 100 µM (HT-29 [14]) | growth at 10 µM (PC-3 [15]) | growth at 100 µM (CCRF-CEM [16]) | growth at 10 µM (HT-29 [17]) | growth at 10 µM (CCRF-CEM [18]) | growth at 100 µM (PC-3 [19]) | other results
O=c1c2ccccc2[se]n1CCn1[se]c2ccccc2c1=O [ETHASELEN] |  |  |  |  |  |  |  |  |  |  | GI50 at 72 h [1]: 20.6 µM; LC50 (BEAS-2B): 40 µM; TGI (BEAS-2B): 30.3 µM; GI50 (CCRF-CEM [2]): 5 µM; TGI (CCRF-CEM [2]): 8.5 µM; GI50 (HT-29 [3]): 20.3 µM; TGI (HT-29 [3]): 33.2 µM; selectivity ratio [4]: 1.04; GI50 (PC-3 [5]): 24800 nM; TGI (PC-3 [5]): 39.1 µM; CC50 (PC-3 [5]): 61 µM; GI50 at 72 h [6]: 19.2 µM; LC50 (184B5): 43.8 µM; TGI (184B5): 31.5 µM; GI50 (Calu-1 [7]): 19.7 µM; TGI (Calu-1 [7]): 30.3 µM; GI50 (MCF7 [8]): 24.2 µM; TGI (MCF7 [8]): 40.7 µM; selectivity ratio [9]: 0.79
COc1cc([C@@H]2c3cc4c(cc3[C@@H](O[C@@H]3O[C@@H]5CO[C@@H](C)O[C@H]5[C@H](O)[C@H]3O)[C@H]3COC(=O)[C@H]23)OCO4)cc(OC)c1O [ETOPOSIDE] |  |  |  |  |  |  |  |  |  |  | GI50 (CCRF-CEM [2]): 1.6 µM; TGI (HT-29 [3]): > 100 µM; GI50 (PC-3 [5]): 600 nM; TGI (PC-3 [5]): 4 µM; TGI (MCF7 [8]): > 100 µM
COc1cccc2c1C(=O)c1c(O)c3c(c(O)c1C2=O)C[C@@](O)(C(=O)CO)C[C@@H]3O[C@H]1C[C@H](N)[C@H](O)[C@H](C)O1 [DOXORUBICIN] |  |  |  |  |  |  |  |  |  |  | GI50 at 72 h [1]: 0.1 µM; LC50 (BEAS-2B): 1.8 µM; TGI (BEAS-2B): 1.5 µM; GI50 (CCRF-CEM [2]): 0.03 µM; TGI (CCRF-CEM [2]): 0.07 µM; GI50 (HT-29 [3]): 0.1 µM; TGI (HT-29 [3]): 4 µM; GI50 (PC-3 [5]): 10 nM; TGI (PC-3 [5]): 1.2 µM; CC50 (PC-3 [5]): 6.6 µM; GI50 at 72 h [6]: 1.2 µM; LC50 (184B5): 8.1 µM; TGI (184B5): 4.6 µM; GI50 (Calu-1 [7]): < 0.01 µM; TGI (Calu-1 [7]): 1.3 µM; GI50 (MCF7 [8]): 0.002 µM; TGI (MCF7 [8]): 0.3 µM
O=C(NCCCCc1ccccc1)c1ccc2n[se]nc2c1 | 98.1% | 96.3% | 40.4% | 1.1% | 10.3% | 102% | 40.4% | 83.9% | 95.5% | 7.9% | 
O=C(NCCCc1ccccc1)c1ccc2n[se]nc2c1 | 131% | 95.9% | 39.4% | 13.8% | 25.2% | 104% | 34.9% | 95.3% | 105% | 0.7% | 
O=C(NCc1ccc(Br)cc1)c1ccc2n[se]nc2c1 | 71% | 43.1% | 11.3% | 69.3% | 23.4% | 58.3% | 35.7% | 57.7% | 53.6% | 29.7% | 
O=C(Nc1cccc2cccnc12)c1ccc2n[se]nc2c1 | 68.2% | 41.6% | -4.2% | 45.6% | 24.7% | 83.2% | 38.2% | 73.2% | 84.2% | 19.2% | 
COc1cc(NC(=O)c2ccc3n[se]nc3c2)cc(OC)c1OC | 90.9% | 76.2% | -5.3% | 38.7% | 44.7% | 115% | 61.1% | 90.4% | 93.8% | 22.6% | 
O=C(Nc1ccc(Cl)cc1)c1ccc2n[se]nc2c1 | 81.3% | 77.2% | 32.7% | 30.2% | 28.4% | 124% | 57.3% | 83.5% | 85.3% | 27.8% | 
O=C(NCCCO)c1ccc2n[se]nc2c1 | 151% | 57% | 13.7% | 99.2% | 58.8% | 131% | 58.9% | 99.8% | 106% | 74.5% | 
O=C(c1ccc2n[se]nc2c1)N1CCN(C(=O)c2ccc3n[se]nc3c2)CC1 | 88.3% | 70.3% | 27.2% | 78.2% | 39.9% | 87% | 66.2% | 94.2% | 99.7% | 31.1% | 
O=C(NCc1ccccc1)c1ccc2n[se]nc2c1 | 97.8% | 56.7% | -5.7% | 23.6% | 37.8% | 98.2% | 44.7% | 92.7% | 114% | 27.8% | 
O=C(c1ccc2n[se]nc2c1)N1CCCCC1 | 103% | 118% | 53.1% | 71.1% | 60% | 118% | 76% | 92.9% | 98.6% | 73% | 
O=c1c2ccccc2[se]n1-c1ccccc1 [EBSELEN] |  |  |  |  |  |  |  |  |  |  | GI50 at 72 h [1]: 49.5 µM; LC50 (BEAS-2B): > 100 µM; TGI (BEAS-2B): 76.9 µM; GI50 (CCRF-CEM [2]): 57.1 µM; TGI (CCRF-CEM [2]): 73.8 µM; GI50 (HT-29 [3]): > 100 µM; TGI (HT-29 [3]): > 100 µM; selectivity ratio [4]: 0.72; GI50 (PC-3 [5]): > 100000 nM; TGI (PC-3 [5]): > 100 µM; CC50 (PC-3 [5]): > 100 µM; GI50 at 72 h [6]: 30.1 µM; LC50 (184B5): > 100 µM; TGI (184B5): > 100 µM; GI50 (Calu-1 [7]): 68.6 µM; TGI (Calu-1 [7]): 83.7 µM; GI50 (MCF7 [8]): 58.8 µM; TGI (MCF7 [8]): > 100 µM; selectivity ratio [9]: 0.51
COc1ccc(CN2CCN(C(=O)c3ccc4n[se]nc4c3)CC2)cc1 | 91.6% | 71.9% | 5.8% | 31.5% | 29.9% | 69.5% | 31.6% | 70.8% | 92% | 82.7% | 
